# A selection: hits, their analogues and other compounds. The true share with any hit is near 1%.
# VIM-2 inh – inhibitors of Pseudomonas aeruginosa VIM-2 metallo-beta-lactamase; purified VIM-2, nitrocefin hydrolysis, epi-absorbance fluorescence; inhibition, % at 5.6 µM; 0.89% of 290,000 active;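 active means inhibition above the mean of all tested compounds plus 3 SD, cutoff set per screening run, cut at about 7.5% in these data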;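 further: red hydrolysis product quenches plate fluorescence so inhibitors raise well fluorescence; 0% = enzyme with DMSO and 100% = DMSO without enzyme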
# IMP-1 inhibitor – blocks Pseudomonas aeruginosa IMP-1 metallo-beta-lactamase; inhibition, % at 5.6 µM; AID 1556; purified IMP-1, nitrocefin hydrolysis, epi-absorbance fluorescence; 0.45% of 290,000 active;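 active means inhibition above the mean plus 3 SD of all compounds in the same screening run, cut at about 4.5% in these data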;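 further: 0% = IMP-1 with DMSO and 100% = DMSO wells lacking enzyme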
#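 Assay system: purified recombinant IMP-1 beta-lactamase. Input: IMP-1 0.2 nM before substrate addition. Buffer or medium: Zinc- and detergent-supplemented HEPES buffer, pH 7.1. Schedule: 25 °C, 15 min preincubation, 25 min reaction. Signal: Epi-absorbance fluorescence, 480 nm excitation, 530 nm emission. Evaluation: percent inhibition from optical density relative to buffer-blank wells.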
# PvdQ inh – P. aeruginosa PvdQ acylase inhibition; purified PvdQ acylase, fluorescence plate reader; inhibition, % at 10 µM; 0.063% of 340,000 active; AID 488965; in the data active means inhibition above about 30%, passing the limit was not always enough;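 further: 0% = vehicle neutral wells and 100% = reference inhibitor wells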
# RAD54 branch – inhibitors of human RAD54 branch migration. Q92698. RAD54 Holliday junction branch migration, FAM/BHQ fluorescence. inhibition, % at 10.4 µM. 0.14% of 360,000 active. AID 602329;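 active means mean normalized replicate activity at least 40 and at least half of replicates scoring 40 or more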;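 further: 0% = median of neutral control wells and 100% = median of positive control wells; inhibitors cause a drop in the FAM fluorescence signal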
# Target sequence (Q92698 whole entry, looked up): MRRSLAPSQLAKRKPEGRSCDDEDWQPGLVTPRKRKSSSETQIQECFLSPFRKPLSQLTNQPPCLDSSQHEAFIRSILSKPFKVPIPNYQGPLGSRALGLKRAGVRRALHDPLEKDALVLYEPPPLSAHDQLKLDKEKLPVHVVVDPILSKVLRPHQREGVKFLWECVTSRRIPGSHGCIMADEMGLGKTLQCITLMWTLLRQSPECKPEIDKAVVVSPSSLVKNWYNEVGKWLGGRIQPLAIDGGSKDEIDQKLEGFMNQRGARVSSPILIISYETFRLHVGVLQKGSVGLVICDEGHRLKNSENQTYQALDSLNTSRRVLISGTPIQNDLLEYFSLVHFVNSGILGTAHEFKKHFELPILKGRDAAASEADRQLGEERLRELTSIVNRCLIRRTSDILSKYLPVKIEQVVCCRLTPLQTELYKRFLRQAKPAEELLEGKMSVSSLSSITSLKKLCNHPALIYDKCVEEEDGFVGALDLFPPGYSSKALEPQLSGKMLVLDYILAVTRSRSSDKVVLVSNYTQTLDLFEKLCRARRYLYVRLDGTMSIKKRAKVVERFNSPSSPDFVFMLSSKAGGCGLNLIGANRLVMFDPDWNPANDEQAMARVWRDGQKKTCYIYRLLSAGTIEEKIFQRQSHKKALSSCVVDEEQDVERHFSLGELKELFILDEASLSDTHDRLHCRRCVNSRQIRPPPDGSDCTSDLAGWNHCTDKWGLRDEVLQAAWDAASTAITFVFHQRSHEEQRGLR
# DNA FID counter – fluorescent intercalator displacement, NS3 helicase counter-screen; DNA fluorescent intercalator displacement, fluorescence; AID 1845; inhibition, % at 7.9 µM; 0.17% of 290,000 active; in the data active means inhibition above about 37%;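 further: 0% = vehicle and 100% = reference compound; higher means more ethidium bromide displaced from hairpin DNA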
# * hit, by the source's call; nt = no result given; ! = not active in a repeat.
SMILES,VIM-2 inh,IMP-1 inhibitor,PvdQ inh,RAD54 branch,DNA FID counter
Cc1nn(CCCC(=O)NCCCN2CCN(C)CC2)c(=O)c2c1sc1ccccc12,12*,-2,-6,-2,19
S=c1[nH]nc(C2CCCCC2)n1/N=C/c1ccccc1Br,-2,-3,-8,0,-30
COc1ccc(C2Nc3ccccc3C(=O)N2Cc2ccco2)cc1CN1C(=O)c2ccccc2C1=O (stereo not given),-1,4.7*!,-5,-2,-25
Cc1ccc(Cl)cc1Nc1nc(-c2sc(NC(=O)C(C)(C)C)nc2C)cs1,0,18*,-14,-10,3
NC(=O)c1ccc(-n2nnnc2SCC(=O)c2ccc(O)c(O)c2)cc1,11*,0,11,nt,-3
COc1cc2c3nnc(-c4ccc(F)cc4)c-3cn(Cc3ccc(F)cc3)c2cc1OC,-4,-4,-1,-18,15
COc1ccc(S(=O)(=O)Nc2ccc3c(c2)C(=O)N([C@@H](C)CO)C[C@@H](C)[C@H](CN(C)Cc2ccccc2)OCCCC[C@H](C)O3)cc1,nt,nt,nt,13,nt
CCCc1cc(=O)oc2cc(OCC(=O)NCC(O)c3ccccc3)ccc12 (stereo not given),-1,42*,-9,6,-27
COc1ccccc1NC(=O)N[C@@H]1C=C[C@H](CC(=O)NCc2ccc(Cl)c(Cl)c2)O[C@@H]1CO,nt,nt,nt,0,nt
CCNC(=O)C[C@@H]1CC[C@H]2[C@@H](COC[C@H](O)CN2C(=O)CC)O1,nt,nt,nt,2,nt
Cc1nc2ccccc2c2oc(C(=O)N3CCN(C(=O)c4ccco4)CC3)cc12,8.8*,-3,2,6,-21
Cc1ccc(S(=O)(=O)N2CCN(c3ccnc4cc(Cl)ccc34)CC2)cc1,10*,0,-14,nt,-11
CCCS(=O)(=O)N1CCN(Cc2ccncc2)CC1,0,5.1*,-9,5,10
C[C@@H]1CN([C@@H](C)CO)C(=O)c2cccc(NS(=O)(=O)c3ccccc3)c2O[C@@H]1CN(C)S(=O)(=O)c1cn(C)cn1,nt,nt,nt,-13,nt
O=C(CSc1nc2ccccc2s1)NNC(=S)Nc1ccccc1,9.7*,-4,-5,-4,-11
Cn1cnnc1SCC(=O)c1cc2ccccc2o1,-4,-1,-13,nt,-5
COCCCn1c(C(=O)NCCN2CCOCC2)cc2c(=O)n3cccc(C)c3nc21,9.4*,0,-7,7,-2
CC1CCN(c2ccccc2NC(=S)NC(=O)C(C)(C)C)CC1,0,6.3*,-16,nt,-6
CNC[C@@H]1OCCCC[C@@H](C)Oc2ccc(NS(=O)(=O)c3ccc(OC)cc3)cc2C(=O)N([C@H](C)CO)C[C@@H]1C,nt,nt,nt,1,nt
COc1ccc(C(=O)N/N=C\c2coc3ccc(C)cc3c2=O)cc1,-2,8.7*,-2,6,-13
C[C@H](CO)N1C[C@H](C)[C@H](CN(C)Cc2cccnc2)OCc2cnnn2CCCC1=O,nt,nt,nt,4,nt
CC(C)c1cc(NCC2CCCO2)n2c(nc3ccccc32)c1C#N (stereo not given),9.9*,-2,-8,4,-21
C[C@@H]1CCCCO[C@@H](CN(C)C(=O)c2ccccc2)[C@H](C)CN([C@@H](C)CO)C(=O)c2cc(NC(=O)Cc3ccccc3)ccc2O1,nt,nt,nt,6,nt
C[C@@H]1CCCCO[C@@H](CN(C)Cc2ccc3c(c2)OCO3)[C@@H](C)CN([C@H](C)CO)C(=O)c2cc(NC(=O)CCCN(C)C)ccc2O1,nt,nt,nt,3,nt
Cc1ccc2c(c1)c1ncnc(N3CCOCC3)c1n2C,7.7*,-4,-28,9,-14
SMILES,VIM-2 inh,IMP-1 inhibitor,PvdQ inh,RAD54 branch,DNA FID counter
CCCOc1ccccc1/C=C1/C(=O)ON=C1C,8.2*,1,-15,-3,1
CCc1c(C)c2ccc(O)c(CN(C)C)c2oc1=O,-1,-6,-2,-2,2
CNC(=O)C[C@@H]1CC[C@@H]2[C@@H](COc3ccc(NC(=O)Nc4ccccc4F)cc3C(=O)N2C)O1,nt,nt,nt,0,nt
CCCC(=O)Nc1ccc2c(c1)C(=O)N(C)C[C@H](OC)[C@@H](C)CN(C(=O)c1cnccn1)[C@H](C)CO2,nt,nt,nt,3,nt
COc1cc(/C=N/Nc2nn3cnnc3c3ccccc23)ccc1O,1,-5,-11,15,-4
Cc1ccc(S(=O)(=O)CCC(=O)Nc2cccc(C)c2)cc1,-1,-1,-8,11,-4
C[C@H]1CN([C@@H](C)CO)C(=O)Cc2cc(NC(=O)Cn3cnnn3)ccc2O[C@@H]1CN(C)Cc1ccncc1,nt,nt,nt,5,nt
CC(C)n1c(Nc2ccccc2)nc2ccccc21,-7,-5,-7,-2,91*
CO[C@H]1CN(C)C(=O)c2ccc(NC(=O)c3ccccc3)cc2OC[C@@H](C)N(C(=O)CN(C)C)C[C@@H]1C,nt,nt,nt,1,nt
CCOc1ccc(CNC(=O)Cn2nc(C)c3c(C)n(-c4ccc(C)cc4)nc3c2=O)cc1,0,11*,-9,12,-52
C[C@H](CO)N1C[C@H](C)[C@@H](CN(C)S(C)(=O)=O)OCCCC[C@H](C)Oc2ccc(NC(=O)CCCN(C)C)cc2C1=O,nt,nt,nt,-3,nt
Cc1noc(C)c1NC(=O)Nc1cccc2c1O[C@H](CN(C)C(=O)Nc1cccc3ccccc13)[C@H](C)CN([C@@H](C)CO)C2=O,nt,nt,nt,2,nt
CN1CCN(C(=O)[C@H]2[C@H](CO)[C@H]3Cn4c(cccc4=O)[C@@H]2N3Cc2ccncc2)CC1,nt,nt,nt,16,nt
C#CCOCCOCCOCCNc1nc(N2CCN(C(=O)[C@H](Cc3cc4ccccc4[nH]3)n3cc([C@@H](N)Cc4ccc(O)cc4)nn3)CC2)nc(N2CCN(C(=O)[C@H](Cc3cc4ccccc4[nH]3)n3cc([C@@H](N)CC(C)C)nn3)CC2)n1,nt,nt,-14,nt,nt
O=C(C[C@H]1C=C[C@H](NC(=O)Nc2ccc(C(F)(F)F)cc2)[C@H](CO)O1)NCc1cccc(F)c1,nt,nt,nt,-1,nt
Cn1c2ccccc2c2c(C(=O)NCCCN3CCCC3=O)cn(C3CCCCC3)c(=O)c21,-2,-1,-8,-3,-17
O=[N+]([O-])c1ccc(N2CCSCC2)cc1,-4,-1,54*,nt,1
COc1ccc(-c2nc3scc(-c4ccc(OC)c(OC)c4)c3c(=O)o2)cc1,0,5.0*,-6,3,-3

# From PubChem BioAssay
